This passage reports IC50 and inhibition results from ChEMBL document CHEMBL3870318, “Inhibitor screening and enzymatic activity determination for autophagy target Atg4B using a gel electrophoresis-based assay” (Eur J Med Chem, 2016).

In experiment [1] the target is T1, Cysteine protease ATG4B (Homo sapiens, UniProt Q9Y4P1).
T1 sequence (Q9Y4P1 whole entry): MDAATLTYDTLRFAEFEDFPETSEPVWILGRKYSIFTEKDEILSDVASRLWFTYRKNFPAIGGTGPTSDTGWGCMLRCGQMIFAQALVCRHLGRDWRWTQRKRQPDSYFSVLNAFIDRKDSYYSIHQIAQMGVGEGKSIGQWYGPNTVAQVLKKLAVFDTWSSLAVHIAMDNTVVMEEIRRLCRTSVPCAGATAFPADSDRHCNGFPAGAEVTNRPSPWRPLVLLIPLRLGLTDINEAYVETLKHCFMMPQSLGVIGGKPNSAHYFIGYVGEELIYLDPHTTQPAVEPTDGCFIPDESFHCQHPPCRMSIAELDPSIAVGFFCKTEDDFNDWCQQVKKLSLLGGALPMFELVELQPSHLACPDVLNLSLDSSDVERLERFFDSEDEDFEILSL
Nature of the experiment: Inhibition of wild type recombinant Atg4B (unknown origin) expressed in Escherichia coli BL21 DE3 using N-terminal His6-tagged LC3B-PLA2 as substrate after 60 mins by NBD-C6-HPC dye-based fluorescence assay.

The target in experiment [2] is T2, Cysteine protease ATG4B (Homo sapiens) (UniProt Q9Y4P1).
T2 sequence (whole entry): T1 sequence (Q9Y4P1 whole entry)
Nature of the experiment: Inhibition of human recombinant GST-tagged Atg4B expressed in Escherichia coli after 2 to 20 hrs by fluorescence assay. The procedure, abridged: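 Fluorogenic peptides of 8, 10, 12 or 16 residues matching pro-LC3B Glu105–Gly120 (N-terminal to scissile Gly120), each C-terminally capped with an aminocarboxycoumarin (ACC) tag. Cleavage by Atg4B at about 20 nM was followed by fluorescence release for up to 20 h.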

Experiment [3] addresses T2, Cysteine protease ATG4B (Homo sapiens). Description: Inhibition of human recombinant GST-tagged Atg4B expressed in Escherichia coli at 4 mM preincubated for 15 mins followed by LC3B-GST substrate addition after 6 mins by SDS-PAGE assay. The procedure, abridged:
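Recombinant human Atg4B (E. coli-expressed) at 0.625 ng/µL, preincubated 15 min with inhibitor. Then LC3B-GST (0.4 µg/µL) added in Tris-HCl buffer and incubated 6 min. Products resolved by SDS-PAGE and stained with Oriole. % uncleaved substrate derived by densitometry as OD(LC3B-GST)/(sum of all bands). Single representative experiment.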

Experiment [4] shares this target. Nature of the experiment: Inhibition of human recombinant GST-tagged Atg4B expressed in Escherichia coli at 40 mM using LC3B-GST as substrate measured after 6 mins by SDS-PAGE assay. The procedure, abridged: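 Recombinant human Atg4B (E. coli) at 0.625 ng/µL, with inhibitor dilutions of 0–40 mM, either preincubated 15 min or not preincubated. LC3B-GST (0.4 µg/µL) added in Tris-HCl buffer for 6 min. SDS-PAGE separation and Oriole staining followed. % uncleaved fusion protein derived from band optical densities. Single representative experiment.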

The target of experiment [5] is T1, Cysteine protease ATG4B. Nature of the experiment: Inhibition of Atg4B (unknown origin) using YFP-LC3B-EmGFP as substrate after 40 mins by FRET-based assay.
For experiment [6], the target named is T2, Cysteine protease ATG4B (Homo sapiens). Nature of the experiment: Inhibition of human recombinant GST-tagged Atg4B expressed in Escherichia coli at 5 mM preincubated for 15 mins followed by LC3B-GST substrate addition after 6 mins by SDS-PAGE assay. The procedure, abridged: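 Enzyme (0.625 ng/µL Atg4B, Tris-HCl buffer) was preincubated with inhibitor for 15 min before [LC3B-GST] (0.4 µg/µL) was added for 6 min. Samples were separated by SDS-PAGE and stained with Oriole. Densitometric optical densities of intact fusion protein, GST and LC3B gave percent uncleaved substrate.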

The target is the same in experiment [7]. Description: Inhibition of human recombinant GST-tagged Atg4B expressed in Escherichia coli at 20 mM using LC3B-GST as substrate measured after 6 mins by SDS-PAGE assay. The procedure, abridged: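 Atg4B at 0.625 ng/µL in Tris-HCl was mixed with inhibitor without preincubation. [LC3B-GST] at 0.4 µg/µL was then added for 6 min. Products were resolved by SDS-PAGE and stained with Oriole fluorescent gel stain. Percent uncleaved substrate was taken by densitometry as OD(LC3B-GST)/[OD(LC3B-GST)+OD(GST)+OD(LC3B)]×100.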

Experiment [8] shares this target. Description: Inhibition of human recombinant GST-tagged Atg4B expressed in Escherichia coli at 4 mM using LC3B-GST as substrate preincubated up to 20 mins followed by substrate addition measured after 6 mins by SDS-PAGE assay.
The target of experiment [9] is T1, Cysteine protease ATG4B. Description: Inhibition of human recombinant GST-tagged Atg4B expressed in Escherichia coli using LC3B-GST as substrate after 6 mins by SDS-PAGE assay.

SMILES strings stand for the structures. The source made the active and inactive calls. The calls are words filed in the database; no cut-off is given here.

Take `O=c1oc2c(O)c(O)cc3c(=O)oc4c(O)c(O)cc1c4c23` [ELLAGIC ACID]: the IC50 (as a rule, the point on the concentration scale where inhibition reaches its midpoint) on Cysteine protease ATG4B [1] stood at 5.5 µM. The inhibition entry in experiment [2] is “Active”.
On to `O=C(O)c1cc(O)c(=O)c2c(O)c(O)ccc2c1` [7-DESHYDROXYPYROGALLIN-4-CARBOXYLIC ACID], for which the 50% inhibitory concentration (IC50) at Cysteine protease ATG4B [1] is 2.3 µM.
`NC(=O)CI`: the inhibition result in experiment [3] and in [4] was “Active” each time.
At Cysteine protease ATG4B [5], `O=C(N[C@@H](Cc1ccccc1)C(=O)CCl)OCc1ccccc1` had an IC50 of 0.63 µM.
With `CCN1C(=O)C=CC1=O`, the inhibition result in [6], in experiment [7] and in experiment [8] was “Active” throughout.
Regarding `Cc1cc(O)c2c(=O)c3c(O)cc(O)c4c5c(O)cc(O)c6c(=O)c7c(O)cc(C)c8c1c2c(c34)c(c78)c65` [HYPERICIN], at Cysteine protease ATG4B [5], the IC50 amounted to 57 µM.
For the molecule `O=C(O)C1=CC(=C(c2ccc(O)c(C(=O)O)c2)c2ccc(O)c(C(=O)O)c2)C=CC1=O` [AURINTRICARBOXYLIC ACID], the IC50 at Cysteine protease ATG4B [9] is 38 to 45 µM; against Cysteine protease ATG4B [5], 1.3 µM.
Consider `Cc1sc2nc(C3CCCCC3)nc(SCC(=O)N3CC(=O)Nc4ccccc43)c2c1C`, for which the inhibition result in [2] is “Active”.
